# Published values pooled from the literature.
# Compare with care: the assays were run in different laboratories.
# Target: Amine oxidase [flavin-containing] A (MAOA, Homo sapiens, UniProt P21397)
# Effect on: enzyme activity
# Action: inhibitor
# Sequence (P21397 1-527, as in one of the studies): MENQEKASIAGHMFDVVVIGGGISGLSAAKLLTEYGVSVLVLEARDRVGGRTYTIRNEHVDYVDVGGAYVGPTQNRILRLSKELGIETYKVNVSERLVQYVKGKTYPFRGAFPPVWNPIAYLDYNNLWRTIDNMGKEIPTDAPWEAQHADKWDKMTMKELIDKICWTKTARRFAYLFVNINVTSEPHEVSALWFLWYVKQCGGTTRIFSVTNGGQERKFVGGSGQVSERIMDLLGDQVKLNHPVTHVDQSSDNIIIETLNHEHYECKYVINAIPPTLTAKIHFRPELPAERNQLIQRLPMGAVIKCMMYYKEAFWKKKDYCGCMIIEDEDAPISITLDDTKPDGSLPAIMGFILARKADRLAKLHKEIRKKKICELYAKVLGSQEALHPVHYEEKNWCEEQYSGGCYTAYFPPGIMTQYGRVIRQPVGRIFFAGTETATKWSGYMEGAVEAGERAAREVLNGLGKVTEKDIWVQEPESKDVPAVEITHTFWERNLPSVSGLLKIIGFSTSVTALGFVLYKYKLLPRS
SMILES,assay,conditions,endpoint,result
CN1CCN(C(=O)CN[C@@H]2C[C@H]2c2ccc(OCc3ccccc3)cc2)CC1,luciferase,,IC50,0.51 µM
COC(=O)c1ccc(C(=O)OC)c(NC(=O)c2cc(Cl)ccc2O)c1,,,IC50,> 5 µM
O=C(O)c1cc(O)c2c(c1)C(=O)c1cc(O)cc(O)c1C2=O,,,IC50,47.1 µM
COc1cc(/C=C/C(=O)N2CCc3ccccc3C2)ccc1OC1CCCCC1,fluorescence,,IC50,65.3 µM
c1cc2c(cc1C1CCCCC1)c1c3n2CCNC3CCC1 (centres unmarked),,pH 7.5,Ki,5.3 µM
O=C1C[C@@H](c2ccc(O)cc2)Oc2cc(O)cc(O)c21,,,IC50,8.64 µM
COc1ccc(/C=C/C(=O)N2CCC(Cc3ccccc3)CC2)cc1OC,fluorescence,,IC50,66.1 µM
O=C1c2c(O)cc(O)cc2O[C@H](c2ccc(O)cc2)[C@H]1O,,,IC50,14.6 µM
C#CCOc1ccc(/C=C/C(=O)N2CCc3ccccc3C2)cc1OC,fluorescence,,IC50,64 µM
O=c1c(O)c(-c2ccc(O)c(O)c2)oc2cc(O)ccc12,,,IC50,4.62 µM
O=C(Nc1ccc([N+](=O)[O-])cc1Cl)c1cc2ccccc2o1,,,IC50,0.293 µM
